Experiments:
[1] = target: T1, 5-hydroxytryptamine receptor 1A (Rattus norvegicus, UniProt P19327); assay: In vitro ability to displace [3H]8-OH-DPAT from 5-hydroxytryptamine 1A receptor sites of rat brain cortex.
T1 sequence (P19327 whole entry): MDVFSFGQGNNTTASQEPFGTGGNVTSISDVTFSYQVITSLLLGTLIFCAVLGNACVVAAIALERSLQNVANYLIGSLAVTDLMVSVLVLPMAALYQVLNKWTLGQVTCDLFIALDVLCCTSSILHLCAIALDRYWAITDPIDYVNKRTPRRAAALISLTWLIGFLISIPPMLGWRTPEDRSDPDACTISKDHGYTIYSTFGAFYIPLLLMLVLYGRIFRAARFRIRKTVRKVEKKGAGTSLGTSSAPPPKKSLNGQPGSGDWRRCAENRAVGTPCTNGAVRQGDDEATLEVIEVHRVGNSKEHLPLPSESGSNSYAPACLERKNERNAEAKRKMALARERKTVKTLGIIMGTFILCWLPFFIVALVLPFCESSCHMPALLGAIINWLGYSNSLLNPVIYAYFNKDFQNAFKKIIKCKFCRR
Outline: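 Male Wistar rat cerebral cortex membranes in 50 mM Tris-HCl with 4 mM CaCl2, 0.1% ascorbate and 10 μM pargyline. Nonspecific binding defined with 10 μM 5-HT. Read by filtration and scintillation counting. Twelve displacer concentrations, triplicate samples, two experiments. IC50/Ki obtained by nonlinear regression.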

[2] = target: Adrenergic receptor alpha-1 (Oryctolagus cuniculus); assay: Antagonistic activity at Alpha-1 adrenergic receptor was performed on ring segments of rabbit thoracic aorta contracted by noradrenaline.

SMILES	Ki [1]	pA2 [2]
COc1ccccc1N1CCN(CCCNC(=O)c2cccnc2)CC1	321 nM	
COc1ccccc1N1CCN(CCCCNC(=O)C2CCCC2)CC1	1.88 nM	
COc1ccccc1N1CCN(CCCCNC(=O)C2CCC3CCCC32)CC1 (stereo not given)	0.63 nM	
COc1ccccc1N1CCN(CCCCNC(=O)c2cccn2C)CC1.O=C(O)/C=C/C(=O)O	0.74 nM	7.72
COc1ccccc1N1CCN(CCNC(=O)C2CC3CCC2C3)CC1 (stereo not given)	0.12 nM	
COc1ccccc1N1CCN(CCCCNC(=O)C2CC3C=CC2C3)CC1 (stereo not given)	0.38 nM	8.53
COc1ccccc1N1CCN(CCNC(=O)C2CCC3CCCC32)CC1 (stereo not given)	0.24 nM	
COc1ccccc1N1CCN(CCCCNC(=O)C2CC3CCC2C3)CC1 (stereo not given)	0.23 nM	
COc1ccccc1N1CCN(CCCCNC(=O)c2ccco2)CC1	55.7 nM	
COc1ccccc1N1CCN(CCNC(=O)C2CCCC2)CC1	4.68 nM	
COc1ccccc1N1CCN(CCCCNC(=O)Cc2ccsc2)CC1	17.5 nM	
COc1ccccc1N1CCN(CCCNC(=O)C2CCC3CCCC32)CC1 (stereo not given)	11.6 nM	
COc1ccccc1N1CCN(CCCCNC(=O)c2ccc[nH]2)CC1	12.5 nM	
COc1ccccc1N1CCN(CCNC(=O)Cc2ccsc2)CC1	32.3 nM	
COc1ccccc1N1CCN(CCNC(=O)C2CC3C=CC2C3)CC1 (stereo not given)	0.27 nM	
COc1ccccc1N1CCN(CCCNC(=O)c2ccc[nH]2)CC1	201 nM	
COc1ccccc1N1CCN(CCCCNC(=O)c2cccnc2)CC1	25.2 nM	

Continued, values first:

Ki [1]	pA2 [2]	SMILES
1.53 nM		COc1ccccc1N1CCN(CCCCNC(=O)c2sccc2C)CC1
362 nM		COc1ccccc1N1CCN(CCNC(=O)c2cccnc2)CC1
2.29 nM		COc1ccccc1N1CCN(CCNC(=O)c2ccc(C)s2)CC1
20.3 nM		COc1ccccc1N1CCN(CCNC(=O)c2ccc[nH]2)CC1
3.8 nM	< 7	COc1ccccc1N1CCN(CCCCNC(=O)c2ccc(C)s2)CC1
2.34 nM	9.16	COc1ccccc1N1CCN(CCCCNC(=O)c2cccs2)CC1
3.34 nM		COc1ccccc1N1CCN(CCCCNC(=O)c2sccc2Cl)CC1
32.1 nM		COc1ccccc1N1CCN(CCCCNC(=O)c2sccc2OC)CC1
2.2 nM		COc1ccccc1N1CCN(CCCCNC(=O)c2ccsc2)CC1
3.09 nM		COc1ccccc1N1CCN(CCNC(=O)c2sccc2C)CC1
1.19 nM	< 7	COc1ccccc1N1CCN(CCNC(=O)c2cccn2C)CC1
6.83 nM	< 7	COc1ccccc1N1CCN(CCNC(=O)c2ccsc2)CC1
